Data taken from ChEMBL document CHEMBL5046219, “Optimization of N-Phenylpropenoyl-l-amino Acids as Potent and Selective Inducible Nitric Oxide Synthase Inhibitors for Parkinson's Disease” (J Med Chem, 2021).
Activity calls are given as the source filed them. No cut-off for these calls is given here.

Tests used:
[1] = biological target: Nitric oxide sythases; iNOS & nNOS (Homo sapiens) (UniProt P29475+P35228); assay: Selectivity ratio of IC50 for human nNOS to IC50 for human iNOS; assay type: protein assay
Nitric oxide sythases; iNOS & nNOS (Homo sapiens), sequence (P29475 whole entry, looked up): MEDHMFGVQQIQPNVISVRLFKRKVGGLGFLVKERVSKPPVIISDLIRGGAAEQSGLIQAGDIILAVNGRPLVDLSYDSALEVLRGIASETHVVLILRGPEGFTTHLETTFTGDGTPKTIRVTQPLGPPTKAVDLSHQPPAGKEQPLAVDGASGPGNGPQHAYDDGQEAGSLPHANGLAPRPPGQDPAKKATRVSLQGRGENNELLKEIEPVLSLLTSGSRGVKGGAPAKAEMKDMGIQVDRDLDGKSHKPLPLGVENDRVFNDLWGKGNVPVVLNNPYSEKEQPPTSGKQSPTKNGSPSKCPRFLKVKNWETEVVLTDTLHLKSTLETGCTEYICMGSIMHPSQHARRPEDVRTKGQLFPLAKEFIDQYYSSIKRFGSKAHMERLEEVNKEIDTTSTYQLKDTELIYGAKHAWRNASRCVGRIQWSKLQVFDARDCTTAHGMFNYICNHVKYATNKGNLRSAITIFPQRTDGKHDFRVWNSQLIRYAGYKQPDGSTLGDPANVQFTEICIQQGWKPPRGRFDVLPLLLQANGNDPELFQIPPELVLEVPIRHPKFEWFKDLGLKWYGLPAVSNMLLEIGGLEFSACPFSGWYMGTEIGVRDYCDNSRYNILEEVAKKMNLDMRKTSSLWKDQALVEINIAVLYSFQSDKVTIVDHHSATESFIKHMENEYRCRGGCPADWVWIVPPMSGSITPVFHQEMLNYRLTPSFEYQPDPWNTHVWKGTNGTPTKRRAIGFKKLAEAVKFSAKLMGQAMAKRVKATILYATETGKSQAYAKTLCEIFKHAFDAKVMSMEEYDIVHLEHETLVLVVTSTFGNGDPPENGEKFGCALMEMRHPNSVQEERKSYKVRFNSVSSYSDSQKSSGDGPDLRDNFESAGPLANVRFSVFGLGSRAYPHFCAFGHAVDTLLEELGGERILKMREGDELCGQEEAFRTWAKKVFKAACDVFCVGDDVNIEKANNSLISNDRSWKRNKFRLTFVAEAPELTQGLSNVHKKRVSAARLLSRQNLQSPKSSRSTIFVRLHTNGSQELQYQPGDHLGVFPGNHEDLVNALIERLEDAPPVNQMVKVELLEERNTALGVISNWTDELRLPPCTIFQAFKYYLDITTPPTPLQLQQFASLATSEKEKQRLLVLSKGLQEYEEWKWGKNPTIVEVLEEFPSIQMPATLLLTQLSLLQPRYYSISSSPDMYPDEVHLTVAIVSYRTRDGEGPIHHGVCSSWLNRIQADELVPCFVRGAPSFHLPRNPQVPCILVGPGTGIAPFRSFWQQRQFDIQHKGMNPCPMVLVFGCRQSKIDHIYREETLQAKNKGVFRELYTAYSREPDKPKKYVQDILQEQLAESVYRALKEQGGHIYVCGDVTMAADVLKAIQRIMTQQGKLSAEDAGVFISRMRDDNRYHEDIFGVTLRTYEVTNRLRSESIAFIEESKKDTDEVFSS
Nitric oxide sythases; iNOS & nNOS (Homo sapiens), sequence (P35228 whole entry, looked up): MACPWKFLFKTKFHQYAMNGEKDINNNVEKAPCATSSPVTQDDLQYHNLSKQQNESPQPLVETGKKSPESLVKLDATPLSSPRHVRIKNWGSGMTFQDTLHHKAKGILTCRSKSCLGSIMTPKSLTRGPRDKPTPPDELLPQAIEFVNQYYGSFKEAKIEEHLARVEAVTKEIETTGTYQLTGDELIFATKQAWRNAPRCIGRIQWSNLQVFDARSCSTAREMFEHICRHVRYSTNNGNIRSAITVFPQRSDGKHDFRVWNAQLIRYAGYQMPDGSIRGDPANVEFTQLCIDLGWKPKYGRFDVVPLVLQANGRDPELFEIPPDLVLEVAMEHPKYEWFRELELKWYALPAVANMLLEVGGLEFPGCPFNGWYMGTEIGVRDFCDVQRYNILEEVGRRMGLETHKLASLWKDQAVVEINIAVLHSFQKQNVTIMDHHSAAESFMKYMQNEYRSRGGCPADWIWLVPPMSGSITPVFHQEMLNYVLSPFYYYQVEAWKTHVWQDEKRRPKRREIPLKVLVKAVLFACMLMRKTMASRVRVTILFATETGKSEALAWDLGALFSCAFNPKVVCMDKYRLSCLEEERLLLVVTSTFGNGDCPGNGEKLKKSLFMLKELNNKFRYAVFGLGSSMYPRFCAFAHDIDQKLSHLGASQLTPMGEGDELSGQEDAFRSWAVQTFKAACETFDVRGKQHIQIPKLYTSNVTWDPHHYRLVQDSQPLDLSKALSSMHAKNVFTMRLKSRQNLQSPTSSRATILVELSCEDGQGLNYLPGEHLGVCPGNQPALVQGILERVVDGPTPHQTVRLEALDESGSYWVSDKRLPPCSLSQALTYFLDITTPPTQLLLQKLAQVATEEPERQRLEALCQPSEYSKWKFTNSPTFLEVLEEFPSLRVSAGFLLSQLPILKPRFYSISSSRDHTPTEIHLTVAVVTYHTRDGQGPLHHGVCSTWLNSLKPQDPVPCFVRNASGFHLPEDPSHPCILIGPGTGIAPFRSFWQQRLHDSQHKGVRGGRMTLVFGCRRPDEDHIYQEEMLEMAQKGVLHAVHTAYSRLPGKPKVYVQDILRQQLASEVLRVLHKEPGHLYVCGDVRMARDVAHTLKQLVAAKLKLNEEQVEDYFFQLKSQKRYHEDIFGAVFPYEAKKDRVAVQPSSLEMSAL
Method in brief: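 Human nNOS and human iNOS each converting [³H]arginine (10 nM) to [³H]citrulline, with [¹⁴C]citrulline (80−120 nM) as internal standard, in 50 mM HEPES at 37 °C for 1 h. Cofactors were NADP⁺, G6P/G6PDH, MgCl₂, FAD, FMN and BH₄; nNOS also had calmodulin, CaCl₂ and glutathione. Eight concentrations (0.01−10 μM). Stopped with MES, passed over cation-exchange resin, filtrate counted. Background set with 10 μM AMT. Each IC50 from a curve, repeated three times.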

Nitric oxide synthase 1 = Nitric oxide synthase 1 (Homo sapiens, UniProt P29475); assay: Inhibition of human nNOS assessed as reduction in L-[3H]-citrulline level using L-[3H]-arginine as substrate incubated for 1 hr
Nitric oxide synthase 1, sequence (P29475 whole entry): as the sequence (P29475 whole entry, looked up) above

Homo sapiens = species on record: Homo sapiens; assay: Selectivity ratio of IC50 for human eNOS to IC50 for human iNOS
Method in brief: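 Human iNOS, eNOS or nNOS was incubated 1 h at 37 °C in 50 mM HEPES with 10 nM [3H]arginine and [14C]citrulline internal standard. Cofactors were NADP⁺, G6P, G6P dehydrogenase, MgCl2, FAD, FMN and BH4. eNOS and nNOS reactions also contained 25 nM calmodulin, 0.5 mM CaCl2 and 3.5 mM glutathione. Reactions were stopped with MES and passed through cation exchange resin, and [3H]citrulline was counted. Background was set with 10 μM AMT. IC50 values came from eight concentrations (0.01–10 μM), in three repeated experiments.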

BV-2 = assay: Anti-neuroinflammation in mouse BV-2 cells assessed as inhibition of LPS-induced NO production at 1 uM preincubated for 6 hrs followed by LPS addition measured after 24 hrs by Griess reagent based assay; assay type: functional
Method in brief: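 BV-2 murine microglia were grown in DMEM with 10% FBS at 37 °C and 5% CO2, then seeded at 5 × 10³ cells/well. After 24 h, compound was added at 1 μM. LPS (500 ng/mL) followed 6 h later. After a further 24 h, medium was collected and NO was read at 540 nm with a colorimetric NO detection kit.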

[2] = biological target: Nitric oxide synthase, inducible (Homo sapiens, UniProt P35228); assay: Inhibition of human iNOS assessed as reduction in L-[3H]-citrulline level using L-[3H]-arginine as substrate incubated for 1 hr
Nitric oxide synthase, inducible, sequence (P35228 whole entry): as the sequence (P35228 whole entry, looked up) above

Nitric oxide synthase 3 = biological target: T1, Nitric oxide synthase 3 (Homo sapiens, UniProt P29474); assay: Inhibition of human eNOS assessed as reduction in L-[3H]-citrulline level using L-[3H]-arginine as substrate incubated for 1 hr
T1 sequence (P29474 whole entry): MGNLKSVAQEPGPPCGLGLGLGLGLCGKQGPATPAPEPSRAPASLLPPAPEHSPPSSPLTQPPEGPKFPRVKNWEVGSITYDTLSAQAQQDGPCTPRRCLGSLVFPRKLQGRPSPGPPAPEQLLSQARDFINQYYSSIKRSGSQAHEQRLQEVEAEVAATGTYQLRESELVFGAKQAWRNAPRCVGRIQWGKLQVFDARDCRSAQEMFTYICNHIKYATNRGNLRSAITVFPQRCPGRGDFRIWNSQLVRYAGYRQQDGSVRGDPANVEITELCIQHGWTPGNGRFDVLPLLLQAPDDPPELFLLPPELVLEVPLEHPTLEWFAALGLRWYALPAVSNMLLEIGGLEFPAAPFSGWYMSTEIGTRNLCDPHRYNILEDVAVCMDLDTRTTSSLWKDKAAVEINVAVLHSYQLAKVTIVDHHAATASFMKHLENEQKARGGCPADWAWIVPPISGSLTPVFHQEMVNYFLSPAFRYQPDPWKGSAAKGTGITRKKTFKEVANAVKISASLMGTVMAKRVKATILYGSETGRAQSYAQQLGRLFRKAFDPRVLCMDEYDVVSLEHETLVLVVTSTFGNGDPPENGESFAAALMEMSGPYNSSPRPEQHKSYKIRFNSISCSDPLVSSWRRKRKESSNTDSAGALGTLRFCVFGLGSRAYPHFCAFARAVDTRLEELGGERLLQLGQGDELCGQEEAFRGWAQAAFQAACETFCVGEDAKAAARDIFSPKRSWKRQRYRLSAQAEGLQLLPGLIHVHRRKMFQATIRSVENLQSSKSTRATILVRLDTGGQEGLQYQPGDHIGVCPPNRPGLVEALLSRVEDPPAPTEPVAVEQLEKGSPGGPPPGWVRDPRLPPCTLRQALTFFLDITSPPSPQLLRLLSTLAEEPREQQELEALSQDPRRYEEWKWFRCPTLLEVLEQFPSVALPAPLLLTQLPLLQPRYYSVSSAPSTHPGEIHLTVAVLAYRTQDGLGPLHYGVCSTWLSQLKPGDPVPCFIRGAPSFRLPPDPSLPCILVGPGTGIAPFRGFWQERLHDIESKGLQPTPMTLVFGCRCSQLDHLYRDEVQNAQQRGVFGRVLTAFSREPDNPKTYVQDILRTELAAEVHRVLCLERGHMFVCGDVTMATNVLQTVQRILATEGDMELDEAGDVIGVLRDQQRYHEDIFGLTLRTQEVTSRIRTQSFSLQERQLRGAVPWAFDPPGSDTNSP

[3] = Half life in Balb/c mouse blood at 30 mg/kg, po administered as single dose measured upto 24 hrs by LC-MS analysis; assay type: ADME, organism-based
Method in brief: (§1)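 Male BALB/c mice were fasted 16 h and then given a single intragastric dose of 30 mg/kg. Blood and brain were collected after decapitation at 5, 10, 15 and 30 min and at 1, 2, 6, 8, 12 and 24 h. Plasma was obtained by centrifugation and brains were homogenized in saline. Samples underwent methanol protein precipitation and single-quadrupole LC-MS on a C18 column at 30 °C, using isocratic 40% acetonitrile with 0.1% formic acid.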

[4] = Effective permeability of compound in PBS buffer at pH 7.4 at 200 uM incubated for 17 hrs by PAMPA-BBB assay; assay type: ADME; details: read-out: Peff
Method in brief: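 PAMPA-BBB: the donor filter was coated with porcine brain lipid (20 mg/mL in dodecane). Compound was loaded at 200 μM in 10 mM PBS pH 7.4, with PBS as acceptor. Plates were incubated 17 h at 25 °C in saturated humidity with 100 rpm orbital shaking. Donor and acceptor concentrations were read by UV and Pe was calculated from the flux equation. Values are the mean of triplicates with SD.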

[5] = AUC (0 to infinity) in Balb/c mouse brain at 30 mg/kg, po administered as single dose measured upto 24 hrs by LC-MS analysis; assay type: ADME, organism-based; design: route oral, dose 30 mg/kg, time <=24; method in brief: as §1
[6] = Half life in Balb/c mouse brain at 30 mg/kg, po administered as single dose measured upto 24 hrs by LC-MS analysis; assay type: ADME, organism-based; method in brief: as §1
[7] = Cmax in Balb/c mouse blood at 30 mg/kg, po administered as single dose measured upto 24 hrs by LC-MS analysis; assay type: ADME, organism-based; design: route oral, dose 30 mg/kg, time <=24; method in brief: as §1
[8] = AUC (0 to infinity) in Balb/c mouse blood at 30 mg/kg, po administered as single dose measured upto 24 hrs by LC-MS analysis; assay type: ADME, organism-based; design: route oral, dose 30 mg/kg, time <=24; method in brief: as §1
[9] = Cmax in Balb/c mouse brain at 30 mg/kg, po administered as single dose measured upto 24 hrs by LC-MS analysis; assay type: ADME, organism-based; design: route oral, dose 30 mg/kg, time <=24; method in brief: as §1

Row | Compound | Ratio IC50 [1] | IC50 (Nitric oxide synthase 1) [µM] | Ratio IC50 (Homo sapiens) | IC50 [2] [µM] | IC50 (Nitric oxide synthase 3) [µM] | half-life [3] [h] | Papp at 17 h, 200 µM [4] [×10⁻⁶ cm/s] | AUC(0-inf) [5] [ng·h/mL] | half-life [6] [h] | Cmax [7] [ng/mL] | AUC(0-inf) [8] [ng·h/mL] | Cmax [9] [ng/mL] | Activity (BV-2)
1 | CC(C)C[C@H](NC(=O)/C=C/c1ccc(Cl)c(Cl)c1)C(=O)O | 39 | 29.6 | 39 | 0.765 | 29.7 |  |  |  |  |  |  |  | Active
2 | CC(=N)NCc1cccc(CN)c1 [1400W] |  |  |  |  |  |  | 3.18 |  |  |  |  |  | 

Now from value to compound, other results behind:

Row | Ratio IC50 [1] | IC50 (Nitric oxide synthase 1) [µM] | Ratio IC50 (Homo sapiens) | IC50 [2] [µM] | IC50 (Nitric oxide synthase 3) [µM] | half-life [3] [h] | Papp at 17 h, 200 µM [4] [×10⁻⁶ cm/s] | AUC(0-inf) [5] [ng·h/mL] | half-life [6] [h] | Cmax [7] [ng/mL] | AUC(0-inf) [8] [ng·h/mL] | Cmax [9] [ng/mL] | Compound | Activity (BV-2)
3 | 149 | 149 | 165 | 0.993 | 164 |  |  |  |  |  |  |  | O=C(/C=C/c1ccc(Cl)c(Cl)c1)N[C@@H](Cc1ccc(F)cc1)C(=O)O | Active
4 | 153 | 126 | 180 | 0.82 | 147 |  |  |  |  |  |  |  | O=C(/C=C/c1ccccc1Cl)N[C@@H](Cc1ccc(F)cc1)C(=O)O | Active
5 | 45 | 40.3 | 52 | 0.892 | 46.6 | 1.2 | 1.23 | 567 | 0.9 | 1000 | 3450 | 40.2 | COc1cc(/C=C/C(=O)N[C@H](Cc2ccc(O)cc2)C(=O)O)ccc1O | 
